Data set [1] deals with SH-SY5Y. The data set is described as follows: Neuroprotective activity against MPP+-induced neuronal cell death in human SH-SY5Y cells assessed as cell viability at 3 uM pretreated for 2 hrs before MPP+ administration measured after 4 hrs by MTT assay. Type of data set: functional. In short, it runs like this: (§1)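 SH-SY5Y cells grown at 37 °C in DMEM with 10% heat-inactivated FBS and penicillin/streptomycin, detached with 1 mM EGTA in PBS for 15 min, seeded at 1 × 10^4 cells/well and incubated 24 h. Cells were pretreated 2 h with compound at 3, 10 or 30 μM, then exposed to MPP+ medium. MTT was added to 0.5 mg/mL final, incubated 4 h, and formazan read at 550 nm. Guanosine served as positive control. Triplicates, mean ± SEM, ANOVA with Student–Newman–Keuls test.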
A general note: Tetrazolium assays rely on reduction of a dye to a coloured formazan, in cell work by metabolically active cells.

The subject of data set [2] is SH-SY5Y. The data set is described as follows: Neuroprotective activity against MPP+-induced neuronal cell death in human SH-SY5Y cells assessed as cell viability at 10 uM pretreated for 2 hrs before MPP+ administration measured after 4 hrs by MTT assay. Type of data set: functional. In short, it runs like this: as §1
In data set [3] the test system is SH-SY5Y. The data set is described as follows: Neuroprotective activity against MPP+-induced neuronal cell death in human SH-SY5Y cells assessed as cell viability at 30 uM pretreated for 2 hrs before MPP+ administration measured after 4 hrs by MTT assay. Type of data set: functional. The procedure, abridged:
as §1

Data set [4] deals with SH-SY5Y. Nature of the data set: Cytotoxicity in human SH-SY5Y cells at 3 to 30 uM by MTT assay. Type of data set: cell-based. In short, it runs like this:
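SH-SY5Y human dopaminergic neuroblastoma cells grown at 37 °C, 5% CO2, in DMEM with 10% inactivated FBS and penicillin/streptomycin. Cells detached with 1 mM EGTA in PBS for 15 min, seeded at 1 × 10^4 cells/well, and incubated 24 h. Compounds given at 3, 10 and 30 μM. MTT added to 0.5 mg/mL final for 4 h at 37 °C; formazan read at 550 nm. Run in triplicate.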

Calls of active or inactive are those of the source. The calls are words filed in the database; no cut-off is given here.

Regarding `CC(=O)OC[C@@]12[C@@H](OC(C)=O)C[C@@H](C)[C@](C)(C[C@H](OC(C)=O)C3=CC(=O)OC3)[C@H]1[C@H](OC(C)=O)CC[C@]21CO1`, the result in the data set with SH-SY5Y [1], in the data set with SH-SY5Y [2] and with SH-SY5Y [3] was inactive.

Turning to `CC[C@H](C)C(=O)O[C@@H]1CC[C@](O)(CCl)[C@]2(COC(C)=O)[C@@H](OC(C)=O)C[C@@H](C)[C@](C)(C[C@H](OC(C)=O)C3=CC(=O)OC3)[C@@H]12`, the outcome in the data set with SH-SY5Y [1], in the data set on SH-SY5Y [2] and with SH-SY5Y [3] was inactive.

As for `CC[C@H](C)C(=O)O[C@@H](C[C@@]1(C)[C@H](C)C[C@H](OC(C)=O)[C@]2(COC(C)=O)[C@@H]1[C@H](OC(C)=O)CC[C@]2(O)CCl)C1=CC(=O)OC1` [AJUGACILIATIN B], the Activity is reported as 67.4% with SH-SY5Y [1], 80.4% with SH-SY5Y [2] and 88.2% in the data set on SH-SY5Y [3].

`C/C=C(\C)C(=O)O[C@@H]1CC[C@](O)(CCl)[C@]2(COC(C)=O)[C@@H](OC(C)=O)C[C@@H](C)[C@](C)(C[C@H](OC(=O)[C@@H](C)CC)C3=CC(=O)OC3)[C@@H]12`: the outcome in the data set on SH-SY5Y [1], in the data set with SH-SY5Y [2] and in the data set with SH-SY5Y [3] was inactive.

For the compound `CC(=O)OC[C@]12[C@@H](OC(C)=O)C[C@@H](C)[C@]3(C)C[C@H](C4=CC(=O)OC4)O[C@H](CC[C@]14CO4)[C@H]32` [AJUGACILIATIN H], the Activity with SH-SY5Y [1] is 65.2%; in the data set with SH-SY5Y [2], 74.2%; in the data set with SH-SY5Y [3], 78.2%.

For `CC[C@H](C)C(=O)O[C@@H](C[C@@]1(C)[C@H](C)C[C@H](OC(C)=O)[C@]2(COC(C)=O)[C@@H]1[C@H](OC(=O)[C@@H](C)CC)CC[C@]2(O)CCl)C1=CC(=O)OC1`, the outcome with SH-SY5Y [1], in the data set with SH-SY5Y [2] and with SH-SY5Y [3] was inactive.

With `C/C=C(\C)C(=O)O[C@@H](C[C@@]1(C)[C@H](C)C[C@H](OC(C)=O)[C@]2(COC(C)=O)[C@@H]1[C@H](OC(=O)/C(C)=C/C)CC[C@]21CO1)C1=CC(=O)OC1` [AJUGATAKASIN A], the results for the Activity in the data set on SH-SY5Y [1], in the data set on SH-SY5Y [2] and in the data set on SH-SY5Y [3] were 66.3%, 71.5% and 78.2%, respectively.

On to `Nc1nc2c(ncn2[C@@H]2O[C@H](CO)[C@@H](O)[C@H]2O)c(=O)[nH]1` [GUANOSINE], for which the results for the Activity in the data set with SH-SY5Y [1], in the data set on SH-SY5Y [2] and with SH-SY5Y [3] were 70%, 79.7% and 90.1%, respectively.

`CC(=O)OC[C@@]12[C@@H](OC(C)=O)C[C@@H](C)[C@](C)(C[C@H](O)C3=CC(=O)OC3)[C@H]1[C@H](OC(C)=O)CC[C@]21CO1`: the result in the data set with SH-SY5Y [1], with SH-SY5Y [2] and in the data set with SH-SY5Y [3] was inactive.

As to `C/C=C(\C)C(=O)OC[C@@]12[C@@H](OC(C)=O)C[C@@H](C)[C@](C)(CCC3=CC(=O)OC3)[C@H]1CCC[C@]2(O)CCl`, the outcome in the data set with SH-SY5Y [1], in the data set with SH-SY5Y [2] and in the data set on SH-SY5Y [3] was inactive.

As to `C/C=C(\C)C(=O)O[C@@H]1CC[C@]2(CO2)[C@]2(COC(C)=O)[C@@H](OC(C)=O)C[C@@H](C)[C@](C)(C[C@H](O)C3=CC(=O)OC3)[C@@H]12` [AJUGAMARIN A1], the Activity was determined as 65.3% in the data set with SH-SY5Y [1], 73.4% with SH-SY5Y [2] and 81.9% with SH-SY5Y [3].

As for `C/C=C(\C)C(=O)OC[C@@]1(O)CCC[C@@H]2[C@@](C)(CCC3=CC(=O)OC3)[C@H](C)C[C@H](O)[C@]21CO`, the result in the data set with SH-SY5Y [1], in the data set with SH-SY5Y [2] and with SH-SY5Y [3] was inactive.

In the case of `CC(=O)OC[C@@]12[C@@H](OC(C)=O)C[C@@H](C)[C@](C)(C[C@H](O)C3=CC(=O)OC3)[C@H]1CCC[C@]21CO1`, the result with SH-SY5Y [1], in the data set with SH-SY5Y [2] and in the data set with SH-SY5Y [3] was inactive.

Consider `C/C=C(\C)C(=O)O[C@@H]1CC[C@](O)(CCl)[C@]2(COC(C)=O)[C@@H](OC(C)=O)C[C@@H](C)[C@](C)(C[C@H](O)C3=CC(=O)OC3)[C@@H]12` [AJUGAMARIN A1 CHLOROHYDRIN], for which the Activity in the data set on SH-SY5Y [1] was found to be 67.1%; in the data set with SH-SY5Y [2], 69.2%; in the data set on SH-SY5Y [3], 73.8%.

`CC(=O)OC[C@]12[C@@H](OC(C)=O)C[C@@H](C)[C@]3(C)C[C@H](C4=CC(=O)OC4)O[C@H](CC[C@]1(O)CCl)[C@H]32`: the result in the data set with SH-SY5Y [1], in the data set on SH-SY5Y [2] and with SH-SY5Y [3] was inactive.

Regarding `C/C=C(\C)C(=O)OC[C@@]12[C@@H](OC(C)=O)C[C@@H](C)[C@](C)(CCC3=CC(=O)OC3)[C@H]1CCC[C@]21CO1`, the outcome in the data set on SH-SY5Y [1], with SH-SY5Y [2] and in the data set on SH-SY5Y [3] was inactive.

In the case of `CC[C@H](C)C(=O)O[C@@H]1CC[C@]2(CO2)[C@]2(COC(C)=O)[C@@H](OC(C)=O)C[C@@H](C)[C@](C)(C[C@H](O)C3=CC(=O)OC3)[C@@H]12`, the result in the data set on SH-SY5Y [1], in the data set on SH-SY5Y [2] and with SH-SY5Y [3] was inactive.

Take `C/C=C(\C)C(=O)O[C@@H](C[C@@]1(C)[C@H](C)C[C@H](OC(C)=O)[C@]2(COC(C)=O)[C@@H]1CCC[C@]21CO1)C1=CC(=O)OC1`: the outcome with SH-SY5Y [1], with SH-SY5Y [2] and in the data set with SH-SY5Y [3] was inactive.

`C/C=C(\C)C(=O)O[C@@H](C[C@@]1(C)[C@H](C)C[C@H](OC(C)=O)[C@]2(COC(C)=O)[C@@H]1[C@H](OC(=O)[C@@H](C)CC)CC[C@]21CO1)C1=CC(=O)OC1` [AJUGAMARIN H1]: the Activity worked out at 67.3% in the data set with SH-SY5Y [1], 70.4% in the data set with SH-SY5Y [2] and 87.5% in the data set with SH-SY5Y [3].

Take `CC(=O)OC[C@]12[C@@H](OC(C)=O)C[C@@H](C)[C@]3(C)C[C@H](C4=CC(=O)OC4)O[C@H](CC[C@]1(O)CO)[C@H]32` [AJUGACILIATIN G]: the Activity with SH-SY5Y [1] was found to be 69.1%; with SH-SY5Y [2], 73.6%; with SH-SY5Y [3], 81.5%.

Take `C/C=C(\C)C(=O)O[C@@H](C[C@@]1(C)[C@H](C)C[C@H](OC(C)=O)[C@]2(COC(C)=O)[C@@H]1[C@H](OC(=O)/C(C)=C/C)CC[C@]2(O)CCl)C1=CC(=O)OC1`: the outcome in the data set on SH-SY5Y [1], in the data set with SH-SY5Y [2] and in the data set on SH-SY5Y [3] was inactive.

Regarding `C/C=C(\C)C(=O)OC[C@@]12[C@H](CCC[C@]1(O)CO)[C@@](C)(CCC1=CC(=O)OC1)[C@H](C)C[C@@H]2O`, the outcome in the data set with SH-SY5Y [1], in the data set with SH-SY5Y [2] and in the data set on SH-SY5Y [3] was inactive.

Turning to `C/C=C(\C)C(=O)O[C@@H]1CC[C@]2(CO2)[C@]2(COC(C)=O)[C@@H](OC(C)=O)C[C@@H](C)[C@](C)(C[C@H](OC(C)=O)C3=CC(=O)OC3)[C@@H]12`, the outcome with SH-SY5Y [1], in the data set with SH-SY5Y [2] and in the data set on SH-SY5Y [3] was inactive.

In the case of `C/C=C(\C)C(=O)OC[C@@]12[C@H](CCC[C@]1(O)COC(C)=O)[C@@](C)(CCC1=CC(=O)OC1)[C@H](C)C[C@@H]2O`, the result in the data set on SH-SY5Y [1], with SH-SY5Y [2] and with SH-SY5Y [3] was inactive.

For `C/C=C(\C)C(=O)O[C@@H]1CC[C@](O)(CCl)[C@]2(COC(C)=O)[C@@H](OC(C)=O)C[C@@H](C)[C@](C)(C[C@H](OC(C)=O)C3=CC(=O)OC3)[C@@H]12` [AJUGAMARIN A2 CHLOROHYDRIN], the Activity with SH-SY5Y [1] is given as 71%; with SH-SY5Y [2], 79.7%; in the data set on SH-SY5Y [3] it was 83.7%.

For the compound `C/C=C(\C)C(=O)[C@@H]1CC[C@]2(CO2)[C@]2(COC(C)=O)[C@@H](OC(C)=O)C[C@@H](C)[C@](C)(C[C@H](OC(=O)[C@@H](C)CC)C3=CC(=O)OC3)[C@@H]12`, the result in the data set with SH-SY5Y [1], in the data set with SH-SY5Y [2] and in the data set on SH-SY5Y [3] was inactive.

In the case of `CC[C@H](C)C(=O)O[C@@H](C[C@@]1(C)[C@H](C)C[C@H](OC(C)=O)[C@]2(COC(C)=O)[C@@H]1[C@H](OC(=O)[C@@H](C)CC)CC[C@]21CO1)C1=CC(=O)OC1` [AJUGATAKASIN B], the values for the Activity in the data set with SH-SY5Y [1], with SH-SY5Y [2] and in the data set with SH-SY5Y [3] were 70.2%, 76.5% and 84.3%, respectively.

Regarding `C/C=C(\C)C(=O)O[C@@H](C[C@@]1(C)[C@H](C)C[C@H](OC(C)=O)[C@]2(COC(C)=O)[C@@H]1[C@H](OC(C)=O)CC[C@]21CO1)C1=CC(=O)OC1` [AJUGANIPPONIN A], the Activity result in the data set on SH-SY5Y [4] was “Non-toxic”; in the data set with SH-SY5Y [1], 65.4%; in the data set with SH-SY5Y [2], 69.2%; in the data set on SH-SY5Y [3] it was 76.6%.

Source of the values: ChEMBL document CHEMBL1811884, “Bioactive neo-clerodane diterpenoids from the whole plants of Ajuga ciliata Bunge” (J Nat Prod, 2011).
